{"source": "ChEMBL document CHEMBL2074217", "about": "“Differences in the transport of the antiepileptic drugs phenytoin, levetiracetam and carbamazepine by human and mouse P-glycoprotein” (Neuropharmacology, 2006)", "assay_type_in_all_cases": "functional, cell-based", "key": {"[1]": {"target": "T1, ATP-dependent translocase ABCB1 (Homo sapiens, UniProt P08183)", "assay": "TP_TRANSPORTER: transcellular transport in MDR1-expressing LLC-PK1 cells", "settings": "pig", "procedure,_shortened": "(§1)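 Polarized monolayers of LLC-PK1 pig kidney cells transfected with human MDR1, mouse mdr1a or mouse mdr1b cDNA, paired with wildtype LLC-PK1 monolayers. Directional transport across the monolayer was expressed as a transport ratio. The Pgp inhibitor PSC833 was used to test whether transport was Pgp-specific. Cyclosporin A served as the positive-control Pgp substrate.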"}, "[2]": {"target": "T2, ATP-dependent translocase ABCB1 (Mus musculus, UniProt P21447)", "T2 sequence (P21447 whole entry)": "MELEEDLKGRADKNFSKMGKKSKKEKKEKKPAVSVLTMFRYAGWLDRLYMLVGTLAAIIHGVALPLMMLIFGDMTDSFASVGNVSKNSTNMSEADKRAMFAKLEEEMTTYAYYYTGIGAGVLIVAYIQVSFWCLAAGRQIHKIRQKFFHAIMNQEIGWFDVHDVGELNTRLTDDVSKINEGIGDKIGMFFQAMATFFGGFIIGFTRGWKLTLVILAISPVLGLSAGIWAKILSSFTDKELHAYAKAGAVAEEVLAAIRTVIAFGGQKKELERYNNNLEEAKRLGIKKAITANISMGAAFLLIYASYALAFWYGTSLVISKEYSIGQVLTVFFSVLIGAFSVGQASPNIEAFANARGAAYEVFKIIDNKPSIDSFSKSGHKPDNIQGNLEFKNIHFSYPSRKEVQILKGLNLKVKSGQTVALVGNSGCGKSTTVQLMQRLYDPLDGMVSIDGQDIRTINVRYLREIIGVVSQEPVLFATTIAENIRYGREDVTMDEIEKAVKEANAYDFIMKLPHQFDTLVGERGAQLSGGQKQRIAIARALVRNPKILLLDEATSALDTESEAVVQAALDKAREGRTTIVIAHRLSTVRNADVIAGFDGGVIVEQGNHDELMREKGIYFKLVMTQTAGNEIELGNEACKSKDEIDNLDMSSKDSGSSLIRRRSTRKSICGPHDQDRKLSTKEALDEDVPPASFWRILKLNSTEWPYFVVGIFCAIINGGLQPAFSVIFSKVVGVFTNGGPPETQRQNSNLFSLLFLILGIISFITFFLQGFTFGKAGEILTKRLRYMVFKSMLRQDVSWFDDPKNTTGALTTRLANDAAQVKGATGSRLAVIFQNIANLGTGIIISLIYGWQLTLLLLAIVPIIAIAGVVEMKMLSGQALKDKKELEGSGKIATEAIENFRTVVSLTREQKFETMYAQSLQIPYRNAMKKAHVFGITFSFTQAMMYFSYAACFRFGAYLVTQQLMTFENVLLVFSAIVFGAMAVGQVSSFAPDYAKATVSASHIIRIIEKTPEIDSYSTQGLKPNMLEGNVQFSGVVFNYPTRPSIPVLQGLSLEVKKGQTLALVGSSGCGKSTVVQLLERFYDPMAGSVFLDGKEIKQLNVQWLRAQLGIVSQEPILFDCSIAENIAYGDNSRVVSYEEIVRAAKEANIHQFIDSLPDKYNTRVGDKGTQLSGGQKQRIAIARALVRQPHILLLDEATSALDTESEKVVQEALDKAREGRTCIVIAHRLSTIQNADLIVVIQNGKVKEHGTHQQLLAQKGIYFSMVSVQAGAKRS", "assay": "TP_TRANSPORTER: transcellular transport in mdr1a-expressing LLC-PK1 cells", "settings": "pig", "procedure,_shortened": "as §1"}, "[3]": {"target": "ATP-dependent translocase ABCB1 (Mus musculus, UniProt P06795)", "sequence (P06795 whole entry)": "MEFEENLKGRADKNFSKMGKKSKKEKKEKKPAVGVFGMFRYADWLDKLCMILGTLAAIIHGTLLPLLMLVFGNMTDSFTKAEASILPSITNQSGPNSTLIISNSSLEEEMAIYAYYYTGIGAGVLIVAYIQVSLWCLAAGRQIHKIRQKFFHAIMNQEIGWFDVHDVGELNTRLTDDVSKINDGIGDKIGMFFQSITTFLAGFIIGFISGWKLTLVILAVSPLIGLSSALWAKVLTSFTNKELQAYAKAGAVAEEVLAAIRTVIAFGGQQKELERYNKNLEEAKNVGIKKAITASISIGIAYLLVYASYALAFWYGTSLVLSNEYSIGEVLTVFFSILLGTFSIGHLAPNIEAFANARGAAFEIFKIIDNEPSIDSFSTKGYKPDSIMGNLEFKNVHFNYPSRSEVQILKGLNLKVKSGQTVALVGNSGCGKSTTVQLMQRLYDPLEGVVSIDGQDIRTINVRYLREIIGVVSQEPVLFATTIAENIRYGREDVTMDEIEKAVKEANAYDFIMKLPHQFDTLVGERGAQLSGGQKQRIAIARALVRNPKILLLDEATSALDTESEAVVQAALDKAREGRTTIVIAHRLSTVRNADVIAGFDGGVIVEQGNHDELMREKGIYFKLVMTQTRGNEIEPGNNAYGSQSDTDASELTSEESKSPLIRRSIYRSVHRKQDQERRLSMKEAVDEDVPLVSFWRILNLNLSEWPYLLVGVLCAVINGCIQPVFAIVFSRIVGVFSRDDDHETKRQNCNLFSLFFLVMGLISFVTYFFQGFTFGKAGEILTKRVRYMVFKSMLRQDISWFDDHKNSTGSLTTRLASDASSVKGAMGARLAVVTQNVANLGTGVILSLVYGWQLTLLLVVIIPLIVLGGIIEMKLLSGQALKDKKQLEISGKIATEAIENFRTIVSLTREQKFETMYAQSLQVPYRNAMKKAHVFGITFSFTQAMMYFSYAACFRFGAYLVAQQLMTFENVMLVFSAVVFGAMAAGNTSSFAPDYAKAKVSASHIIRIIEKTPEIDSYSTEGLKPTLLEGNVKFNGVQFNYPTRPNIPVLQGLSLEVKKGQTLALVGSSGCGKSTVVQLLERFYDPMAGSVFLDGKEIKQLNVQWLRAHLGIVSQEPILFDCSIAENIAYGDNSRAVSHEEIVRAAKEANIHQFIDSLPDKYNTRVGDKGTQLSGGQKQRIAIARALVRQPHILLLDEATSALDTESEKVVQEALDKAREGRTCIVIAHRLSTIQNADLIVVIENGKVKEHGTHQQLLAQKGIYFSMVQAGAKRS", "assay": "TP_TRANSPORTER: transcellular transport in mdr1b-expressing LLC-PK1 cells", "settings": "pig", "procedure,_shortened": "as §1"}, "[4]": {"target": "ATP-binding cassette sub-family C member 2 (Homo sapiens, UniProt Q92887)", "sequence (Q92887 whole entry)": "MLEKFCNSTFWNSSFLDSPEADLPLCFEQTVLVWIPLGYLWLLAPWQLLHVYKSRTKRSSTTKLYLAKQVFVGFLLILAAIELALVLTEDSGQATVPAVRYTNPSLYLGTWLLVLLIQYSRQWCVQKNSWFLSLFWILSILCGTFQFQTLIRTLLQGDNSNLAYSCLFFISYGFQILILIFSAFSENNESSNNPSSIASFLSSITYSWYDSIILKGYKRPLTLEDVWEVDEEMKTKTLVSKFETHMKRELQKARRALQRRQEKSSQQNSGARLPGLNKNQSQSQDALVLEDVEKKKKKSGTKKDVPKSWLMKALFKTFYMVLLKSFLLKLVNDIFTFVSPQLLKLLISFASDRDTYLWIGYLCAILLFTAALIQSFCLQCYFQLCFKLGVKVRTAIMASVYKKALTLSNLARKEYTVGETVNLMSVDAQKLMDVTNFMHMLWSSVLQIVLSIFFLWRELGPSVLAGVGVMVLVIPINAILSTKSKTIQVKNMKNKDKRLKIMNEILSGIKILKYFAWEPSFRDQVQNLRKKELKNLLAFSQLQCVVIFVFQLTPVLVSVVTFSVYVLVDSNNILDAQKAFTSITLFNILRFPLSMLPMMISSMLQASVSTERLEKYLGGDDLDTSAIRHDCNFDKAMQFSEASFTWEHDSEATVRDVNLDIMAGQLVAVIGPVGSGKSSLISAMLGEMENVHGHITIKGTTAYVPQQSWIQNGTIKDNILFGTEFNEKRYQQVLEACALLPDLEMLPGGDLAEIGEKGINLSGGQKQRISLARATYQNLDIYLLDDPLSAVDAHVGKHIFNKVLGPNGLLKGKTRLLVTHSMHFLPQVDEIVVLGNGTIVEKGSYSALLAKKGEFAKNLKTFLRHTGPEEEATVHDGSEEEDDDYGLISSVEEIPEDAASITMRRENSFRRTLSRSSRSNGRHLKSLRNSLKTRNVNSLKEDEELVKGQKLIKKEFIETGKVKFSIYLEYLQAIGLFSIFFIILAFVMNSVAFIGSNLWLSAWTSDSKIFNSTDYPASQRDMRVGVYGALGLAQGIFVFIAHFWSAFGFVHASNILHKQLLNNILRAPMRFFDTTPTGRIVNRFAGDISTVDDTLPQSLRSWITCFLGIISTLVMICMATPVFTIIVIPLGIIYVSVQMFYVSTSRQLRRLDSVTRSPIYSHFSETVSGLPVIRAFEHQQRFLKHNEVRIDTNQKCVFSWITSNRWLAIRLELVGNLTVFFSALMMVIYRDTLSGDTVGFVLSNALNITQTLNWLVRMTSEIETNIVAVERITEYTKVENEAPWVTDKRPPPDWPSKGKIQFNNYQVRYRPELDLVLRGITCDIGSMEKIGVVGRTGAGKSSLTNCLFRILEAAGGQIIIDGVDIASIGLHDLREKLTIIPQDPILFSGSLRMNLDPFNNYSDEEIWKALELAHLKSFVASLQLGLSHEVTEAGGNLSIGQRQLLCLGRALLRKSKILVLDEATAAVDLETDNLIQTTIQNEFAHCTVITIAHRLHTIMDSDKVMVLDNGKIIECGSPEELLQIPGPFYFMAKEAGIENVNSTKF", "assay": "TP_TRANSPORTER: transcellular transport in MRP2-expressing MDCKII cells", "settings": "dog, mdck-ii", "procedure,_shortened": "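Directional transcellular transport was measured across polarized MDCKII monolayers transfected with human MRP2 cDNA and compared with wildtype MDCKII cells. Vinblastine served as the reference MRP2 substrate. The read-out was the transport ratio (TR).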"}, "[5]": {"target": "T2, ATP-dependent translocase ABCB1", "assay": "TP_TRANSPORTER: inhibition of cyclosporin A transcellular transport by PSC833 at a concentration of 30uM in mdr1a-expressing LLC-PK1 cells", "settings": "pig, llc-pk1, 30 µM"}, "[6]": {"target": "T2, ATP-dependent translocase ABCB1", "assay": "TP_TRANSPORTER: inhibition of phenytoin transcellular transport by PSC833 at a concentration of 30uM in mdr1a-expressing LLC-PK1 cells", "settings": "pig, llc-pk1, 30 µM"}, "[7]": {"target": "T1, ATP-dependent translocase ABCB1", "assay": "TP_TRANSPORTER: inhibition of cyclosporin A transcellular transport by PSC833 at a concentration of 30uM in MDR1-expressing MDCKII cells", "settings": "dog, mdck-ii"}, "[8]": {"target": "T2, ATP-dependent translocase ABCB1", "assay": "TP_TRANSPORTER: inhibition of levetiracetam transcellular transport by PSC833 at a concentration of 30uM in mdr1a-expressing LLC-PK1 cells", "settings": "pig, llc-pk1, 30 µM"}, "[9]": {"target": "T1, ATP-dependent translocase ABCB1", "assay": "TP_TRANSPORTER: inhibition of cyclosporin A transcellular transport by carbamazapine 224 uM in MDR1-expressing LLC-PK1 cells", "settings": "pig, llc-pk1, 224 µM"}, "[10]": {"target": "T2, ATP-dependent translocase ABCB1", "assay": "TP_TRANSPORTER: inhibition of cyclosporin A transcellular transport by carbamazepine at a concentration of 224uM in mdr1a-expressing LLC-PK1 cells", "settings": "pig, llc-pk1, 224 µM"}, "[11]": {"target": "T1, ATP-dependent translocase ABCB1", "assay": "TP_TRANSPORTER: inhibition of cyclosporin A transcellular transport by tariquidar at a concentration of 0.2uM in MDR1-expressing MDCKII cells", "settings": "dog, mdck-ii"}}}
{"compound": "O=C1NC(=O)C(c2ccccc2)(c2ccccc2)N1", "note": "[PHENYTOIN]", "values": [{"measurement": "Activity", "setting": "[1]", "value": "is not a substrate [-]"}, {"measurement": "Activity", "setting": "[2]", "value": "substrate [+]"}, {"measurement": "Activity", "setting": "[3]", "value": "is not a substrate [-]"}, {"measurement": "Activity", "setting": "[4]", "value": "substrate [+]"}]}
{"compound": "CC[C@@H](C(N)=O)N1CCCC1=O", "values": [{"measurement": "Activity", "setting": "[1]", "value": "is not a substrate [-]"}, {"measurement": "Activity", "setting": "[2]", "value": "substrate [+]"}, {"measurement": "Activity", "setting": "[3]", "value": "is not a substrate [-]"}, {"measurement": "Activity", "setting": "[4]", "value": "is not a substrate [-]"}]}
{"compound": "CC[C@]1(O)C[C@@H]2CN(CCc3c([nH]c4ccccc34)[C@@](C(=O)OC)(c3cc4c(cc3OC)N(C)[C@H]3[C@@](O)(C(=O)OC)[C@H](OC(C)=O)[C@]5(CC)C=CCN6CC[C@]43[C@@H]65)C2)C1", "note": "[VINBLASTINE]", "values": [{"measurement": "Activity", "setting": "[4]", "value": "substrate [+]"}]}
{"compound": "C/C=C/C[C@@H](C)C(=O)[C@H]1C(=O)N[C@@H](C(C)C)C(=O)N(C)CC(=O)N(C)[C@@H](CC(C)C)C(=O)N[C@@H](C(C)C)C(=O)N(C)[C@@H](CC(C)C)C(=O)N[C@@H](C)C(=O)N[C@H](C)C(=O)N(C)[C@@H](CC(C)C)C(=O)N(C)[C@@H](CC(C)C)C(=O)N(C)[C@@H](C(C)C)C(=O)N1C", "note": "[VALSPODAR]", "values": [{"measurement": "Activity", "setting": "[5]", "value": "inhibitor [+]"}, {"measurement": "Activity", "setting": "[6]", "value": "inhibitor [+]"}, {"measurement": "Activity", "setting": "[7]", "value": "inhibitor [+]"}, {"measurement": "Activity", "setting": "[8]", "value": "inhibitor [+]"}]}
{"compound": "NC(=O)N1c2ccccc2C=Cc2ccccc21", "note": "[CARBAMAZEPINE]", "values": [{"measurement": "Activity", "setting": "[1]", "value": "is not a substrate [-]"}, {"measurement": "Activity", "setting": "[9]", "value": "is not a inhibitor [-]"}, {"measurement": "Activity", "setting": "[2]", "value": "is not a substrate [-]"}, {"measurement": "Activity", "setting": "[3]", "value": "is not a substrate [-]"}, {"measurement": "Activity", "setting": "[10]", "value": "is not an inhibitor [-]"}]}
{"compound": "COc1cc2c(cc1OC)CN(CCc1ccc(NC(=O)c3cc(OC)c(OC)cc3NC(=O)c3cnc4ccccc4c3)cc1)CC2", "values": [{"measurement": "Activity", "setting": "[11]", "value": "inhibitor [+]"}]}
